High-throughput results: PubChem BioAssay, SRMLSC
HCT116 bCat-KO – beta-catenin-lacking colon tumor cell growth suppression | HCT116 beta-catenin knockout viability, CellTiter-Glo, 60 h; stronger effect = lower value | viability, % at 10 µM | 140,000 tested, 1.5% active;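 active means viability at or under a set limit, the compound median less 4 SD, cut at about 6% in these data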
H69AR growth 86K – growth inhibitors of human H69AR lung tumor cells. H69AR lung tumor viability, ATP luminescence, 72 h; stronger effect = lower value. viability, % at 10 µM. 85,000 tested, 6% active. AID 598;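 active means viability at or below 40%; inactive means viability above 40%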;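 further: multidrug resistant small cell line overexpressing MRP-1 efflux transporter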
Lung fibro prol – blocks proliferation of human lung fibroblasts | LL 47 human lung fibroblast viability, ATP luminescence; stronger effect = lower value | viability, % at 10 µM | 85,000 tested, 1.1% active;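 active means viability at or below 50% in the single dose screen; inactive means viability above 50%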;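 further: compound exposure lasted 72 h before the ATP readout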
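Test system: LL 47 human lung fibroblasts / Incubation: 72 h compound exposure at 37 °C after overnight plating / Technique: luminescent ATP detection, CellTiter-Glo / Compound dosing: 0.1% DMSO in all compound wells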
HUVEC prolif 384 – human endothelial cell proliferation inhibition; HUVEC proliferation, CellTiter-Glo luminescence, 72 h; stronger effect = lower value; viability, % at 10 µM (by protocol); 86,000 tested, 1.1% active;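 active means viability at or below 30%; inactive means viability above 30%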
HCT116 PTEN-null – PTEN-deleted cell growth suppression. 140,000 tested, 1.2% active. viability, % at 10 µM. HCT116 PTEN-null viability, CellTiter-Glo, 60 h; stronger effect = lower value. AID 827;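 active means viability at or below a set limit, 4 SD under the median of all tested compounds, cut at about 3.7% in these data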;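 further: PTEN knockout HCT116 line with beta catenin targeted HCT116 as companion control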
A number is an active result; n = inactive; x = no result shown. Only a selection was taken, and hits are over-represented in it overall.

SMILES	HCT116 bCat-KO	H69AR growth 86K	Lung fibro prol	HUVEC prolif 384	HCT116 PTEN-null
COc1cccc(C(=O)NC(=S)N2CCN(c3ccc(C(F)(F)F)cc3[N+](=O)[O-])CC2)c1	n	x	x	x	n
COc1ccc(Cl)cc1C(=O)NCCN(C)C	n	n	n	n	n
CCCCCCCCNC(C)C(O)c1ccc(SC(C)C)cc1 (stereo not drawn)	1.6	1.7	4.0	2.6	1.3
CCN(CC)c1ccc(C(=O)OCC(=O)Nc2cccc(S(=O)(=O)NC3=NCCCCC3)c2)cc1	n	x	x	x	n
Clc1nc(-c2ccccc2)cc(-c2ccccc2)n1	n	x	x	x	n
COc1cc2nc(SCc3ccc(Cl)cc3Cl)n(Cc3cccs3)c(=N)c2cc1OC	n	x	x	x	n
CC(=O)C1(C)OC(N)=C(C#N)C(c2ccccc2)C1(C#N)C#N (stereo not drawn)	n	38	n	n	n
Cc1ccc2nc(N(CCN(C)C)C(=O)/C=C/c3cccs3)sc2c1	n	x	x	x	n
N#C/C(=C/c1ccc(N2CCCCCC2)o1)c1cccc(F)c1	n	37.0	n	n	n
Cc1cc2c(=O)n(Cc3ccco3)c(SCC(=O)c3ccc(Cl)s3)nc2s1	n	12.7	n	n	n
COc1ccccc1C1CC(=O)Nc2cc3c(cc21)OCCO3 (stereo not drawn)	n	22	n	n	n
COc1cc(CNC2CCCCCC2)cc(OC)c1O	n	n	n	n	n
Cc1cc(C)n(-c2nc(NCCC(C)C)c3c4c(sc3n2)COC(C)(C)C4)n1	3.6	1.6	n	13	n
Cc1cc(-c2csc(N)n2)c(C)n1CCc1ccccc1	n	39.5	n	n	n
O=C1NC(c2ccncc2)Nc2ccccc21 (stereo not drawn)	n	n	n	n	n
CCOc1ccc(-n2nc3ccc(NC(=O)c4ccc5c(c4)OCCO5)cc3n2)cc1	n	13	28	n	n
CN1CCN(C(=O)CCCOc2ccc(Cl)cc2Cl)CC1	n	x	x	x	n
O=C(c1ccco1)N1CCN(C/C=C/c2ccccc2)CC1	n	n	n	n	n
Cc1cc(NC(=O)CSc2nnc3c(C)cc4c(C)ccc(C)c4n23)no1	n	26	n	n	n
COc1ccc(NC(=O)Nc2nnc(N3CCC(C)CC3)s2)cc1OC	n	37.5	n	n	n
NC(=O)c1ccccc1NC(=O)NC1CCCCC1	n	n	n	n	n
Cc1c(NC2=C(Cl)C(=O)N(c3ccccc3Cl)C2=O)c(=O)n(-c2ccccc2)n1C	n	x	x	x	n
O=C(Nc1cccc(F)c1)NC1CC2CCCC(C1)N2C1CC1 (stereo not drawn)	n	n	n	n	n
Cc1cc(C)cc(N(C(=O)C(F)(F)F)C(C(=O)NC2CCCCC2)c2cccs2)c1 (stereo not drawn)	n	x	x	x	n
Cc1nc2sccn2c(=O)c1CCN1CCC(=C(c2ccc(F)cc2)c2ccc(F)cc2)CC1	n	n	n	32	n
SMILES	HCT116 bCat-KO	H69AR growth 86K	Lung fibro prol	HUVEC prolif 384	HCT116 PTEN-null
Nc1ccnc(Oc2ccc(F)cc2)c1	n	x	x	x	n
CC1CCCCN1S(=O)(=O)c1ccc(C(=O)Nc2sccc2C(N)=O)cc1 (stereo not drawn)	n	n	n	n	n
CCc1cc2c(=O)[nH]c(N3CCCC3)nc2s1	n	x	x	x	n
CCn1c(SCC(=O)Nc2cc(C)on2)nc2sc3c(c2c1=O)CCCC3	n	7.1	15	n	2.3
Cc1cc(C)c(S(=O)(=O)n2c([N+](=O)[O-])cnc2C)c(C)c1	n	x	x	x	n
Cc1nc(NC2=NCN(CCCN3CCOCC3)CN2)nc2c(C)cccc12	n	2.3	28	n	n
CCOc1ccc(C(=O)NC(=S)Nc2ncccc2C)cc1[N+](=O)[O-]	2.8	x	x	x	3.3
Cc1c(C(=O)Nc2cnccn2)oc2ccccc12	n	38	n	n	n
Cc1cc(NC(=O)c2ccc3c(c2)C(=O)N(C)C3=O)no1	n	n	n	n	n
COc1ccc(/C=C/C(=O)c2ccc(O)cc2)cc1COc1ccc(F)cc1	n	x	x	x	n
CSc1nc(SCC(=O)NCc2ccco2)c2c3c(sc2n1)COC(C)(C)C3	n	23	n	n	n
CCOC(=O)c1ccc(Oc2cc(C)nc(SC)n2)cc1	n	22	n	n	n
CCOC(=O)c1ccc(Nc2nnc(C(C)(C)C)c(=O)[nH]2)cc1	n	2.6	n	n	n
O=C(c1nn2c(C(F)(F)F)cc(-c3ccco3)nc2c1Br)N1CCCc2ccccc21	n	39	46	n	n
Cc1c(CCOC(=O)C2C3CC4CC(C3)CC2C4)sc[n+]1CC(=O)c1ccc(Br)cc1 (stereo not drawn)	n	0.9	n	2.6	n
CCc1nc(Sc2nnnn2-c2ccccc2)c2c3c(sc2n1)CCCC3	4.9	x	x	x	3.1
Cc1nn(Cc2c(Cl)cccc2Cl)c(Cl)c1/C=C/C(=O)OCC(=O)NCC(F)(F)F	4.2	x	x	x	n
CCCCOc1ccc(C(=O)OC2CC(C)N(C)CC2C)cc1 (stereo not drawn)	n	n	n	15.2	n
Cc1nc2ccccc2n1/N=C/c1ccc([N+](=O)[O-])s1	1.5	x	x	x	1.7
FC(F)(F)c1cccc(OCCN2CCN(Cc3ccccc3)CC2)c1	n	x	x	x	n
C/C(=N\Nc1nc2c(s1)CCCC2)c1ccccc1	n	x	x	x	n
CCCCC(=O)c1c(O)c2ccccc2oc1=O	n	x	x	x	n
CC1=C(C(=O)OC(C)(C)C)C(c2cccs2)NC(=O)N1 (stereo not drawn)	n	x	x	x	n
Cc1cc2nc(SCC(=O)Nc3nonc3C)c3c(c2cc1C)CCCC3	n	n	n	n	n
O=C1CC(c2ccc(Cl)cc2)CC(O)=C1C=NCc1ccc(Cl)c(Cl)c1 (stereo not drawn)	n	x	x	x	n
SMILES	HCT116 bCat-KO	H69AR growth 86K	Lung fibro prol	HUVEC prolif 384	HCT116 PTEN-null
CC1(C)Cc2c(c(N3CCOCC3)nc3sc4c(NN)ncnc4c23)CS1	2.8	n	17	6.3	n
Cc1ccc(C(=O)CC2(O)C(=O)N(C)c3ccc(Br)cc32)c(C)c1 (stereo not drawn)	n	36	n	n	n
CC(C)(C)c1csc(NC(=O)c2ccc(Cl)s2)n1	n	n	n	n	n
O=C(CNC(=O)C12CC3CC(CC(C3)C1)C2)N1CCN(S(=O)(=O)/C=C/c2ccccc2)CC1	n	x	x	x	n
Cc1ccc2cc(CN(Cc3ccc(F)cc3)Cc3nnnn3C3CCCC3)c(=O)[nH]c2c1	n	35.9	n	n	n
NS(=O)(=O)c1ccc(N/N=C2/CCCCC2C2CCCCC2)c([N+](=O)[O-])c1 (stereo not drawn)	1.7	x	x	x	2.5
O=C(Nc1nc2ccccc2s1)c1cc2c(s1)-c1ccccc1OC2	n	17.7	30.4	n	n
c1ccc2sc(N3CCOCC3)nc2c1	n	n	n	n	x
Cc1ccc2c(c1)cc(CN(Cc1cccs1)C(=O)c1ccco1)c1nnnn12	n	n	n	n	n
O=C(NC1CCCC1)c1cnn2c(C(F)(F)F)cc(-c3ccco3)nc12	n	33	n	n	n
O=S(=O)(Cc1ccccc1)c1cnc2ccccc2n1	n	7.1	n	n	n
C=C(C)CNC(=S)NNC(=O)CCn1c2ccc(Cl)cc2c2cc(Cl)ccc21	2.7	x	x	x	3.5
